# Screening data from PubChem.
# A selection: hits, their analogues and other compounds. The true share with any hit is near 2.9%.
# SENP8 block-1 – SENP8 protease inhibitors, primary screen, biochemical, luminescence; inhibition, % at 10 µM; Sentrin-specific protease 8 (Homo sapiens), Q96LD8; actives 1.2% (n = 330,000); purified SENP8, Z-RLRGG-aminoluciferin cleavage; in the data active means inhibition above about 50%
# Target sequence (Q96LD8 whole entry, looked up): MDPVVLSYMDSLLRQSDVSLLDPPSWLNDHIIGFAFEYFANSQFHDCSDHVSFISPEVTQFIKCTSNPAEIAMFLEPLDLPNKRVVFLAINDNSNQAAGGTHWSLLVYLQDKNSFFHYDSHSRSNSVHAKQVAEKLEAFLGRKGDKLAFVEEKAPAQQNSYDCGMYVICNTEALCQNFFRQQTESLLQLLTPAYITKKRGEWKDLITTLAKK
# SENP6 inh – SENP6 protease inhibitors, primary screen, biochemical, luminescence, uHTS | AID 2599, 2010 | Recombinant SENP6 catalytic domain, aminoluciferin luminescence | actives 1.8% (n = 330,000) | inhibition, % at 10 µM;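 active means inhibition above about 50% at the single tested dose, limit read from the data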;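 further: plate controls were DMSO wells with enzyme for no effect and DMSO wells lacking enzyme for full effect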
# SENP8 block-2 – human SENP8 protease inhibitors, primary screen, biochemical, fluorescence, Nedd8 protein substrate, uHTS; Sentrin-specific protease 8 (Homo sapiens), Q96LD8; recombinant SENP8; inhibition, % at 20 µM; actives 0.64% (n = 360,000); in the data active means inhibition mostly above about 40%, no sharp cut-off; inactive means mostly below about 27%
# SENP7 inh – SENP7 protease inhibitors, primary screen, biochemical, luminescence, uHTS. recombinant SENP7, Z-RLRGG-aminoluciferin luminescence, 40 min. inhibition, % at 5 µM. actives 1.5% (n = 330,000). AID 434973, 2010;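 active means inhibition above about 50% at the single test dose, limit read from the data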;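 further: plate controls were DMSO with enzyme for no effect and no enzyme buffer wells for full effect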
# HSP90 inh – HSP90 inhibitors, primary screen, cell lysate, luminescence | Rabbit reticulocyte lysate, luciferase refolding luminescence, 3 h | actives 0.91% (n = 290,000) | inhibition, % at 5.6 µM | Heat shock protein HSP 90 (rabbit reticulocyte lysate; luciferase refolding);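 active means inhibition above the screen-wide mean plus 3 SD, computed separately per campaign, cut at about 16% in these data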;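 further: 0% = DMSO wells and 100% = 60 µM geldanamycin wells; inhibitors lower the luminescence because luciferase stays unfolded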
# SENP1 FRET inh – human SENP1 catalytic domain inhibitors, primary screen, biochemical, FRET, uHTS; Sentrin-specific protease 1 (Homo sapiens), Q9P0U3; recombinant SENP1 catalytic domain, CyPet-SUMO1-YPet FRET cleavage; inhibition, % at 10 µM; actives 0.21% (n = 360,000);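 active means inhibition at least 30% at 10 µM, raw YFP signal under a set limit, fluorescence ratio 0.5 to 1.5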;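 further: 0% = enzyme with DMSO and 100% = no enzyme wells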
# Target sequence (Q9P0U3 419-644 limits assumed): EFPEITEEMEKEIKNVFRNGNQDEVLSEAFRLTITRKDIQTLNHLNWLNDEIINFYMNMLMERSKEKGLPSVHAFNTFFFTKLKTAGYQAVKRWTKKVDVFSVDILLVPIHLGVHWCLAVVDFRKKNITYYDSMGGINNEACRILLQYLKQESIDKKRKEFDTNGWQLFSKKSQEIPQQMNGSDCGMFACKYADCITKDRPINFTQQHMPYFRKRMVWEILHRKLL
#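 Assay system – human recombinant His6-tagged SENP1 catalytic domain enzyme · Input – SENP1 enzyme, 20 pM final · Buffer or medium – Tris pH 8 buffer plus EDTA, NaCl, BME, BSA, NP40, catalase · Schedule – 50 min reaction at room temperature · Technique – FRET read of cyan and yellow fluorescence · Control set – no-enzyme wells low, DMSO-plus-enzyme wells high control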
# HSP90 confirm – HSP90 inhibitors, confirmation, cell lysate, luminescence | AID 1846, 2009 | actives 64% (n = 2,300) | shares compounds with HSP90 inh | inhibition, % at 5.9 µM | rabbit reticulocyte lysate, luciferase refolding luminescence, 3 h; in the data active means inhibition above about 18%;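 further: 0% = vehicle wells and 100% = reference inhibitor wells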
# luciferase ctr – firefly luciferase inhibitors, HSP90 counter-screen, confirmation, artefact control for HSP90 inhibitor project, biochemical, luminescence, triplicate | shares compounds with HSP90 inh | purified native firefly luciferase | inhibition, % at 5.9 µM | actives 48% (n = 2,300) | AID 1847, 2009;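 active means inhibition above the mean inhibition of all tested sample wells plus 3 SD, cut at about 10% in these data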;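 further: 0% = DMSO with luciferase and 100% = wells lacking luciferase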
# * hit, by the source's call; x = not tested or not shown.
SMILES,SENP8 block-1,SENP6 inh,SENP8 block-2,SENP7 inh,HSP90 inh,SENP1 FRET inh,HSP90 confirm,luciferase ctr
CCOC(=O)/C=C1\SCC(=O)N1CC(=O)Nc1cc(S(=O)(=O)N(C)C)ccc1C,-0.9,-3.7,16.9,-1.8,x,2.5,x,x
CCN(CC)P(=O)(Nc1ccc([N+](=O)[O-])cc1)c1c(C)nn(CCC#N)c1NC(=O)c1ccc(Cl)cc1 (centres undefined),2.2,-20.0,21.9,1.9,57.4*,0.6,14.2,-7.9
O=C(CN1C(=O)NC2(CCCC2)C1=O)NCCc1ccccc1,-9.9,-17.2,6.6,-16.1,x,1.6,x,x
CC(C)c1ccc(N(CC(=O)NCc2cccnc2)S(=O)(=O)c2ccccc2)cc1,-10.0,4.8,4.9,-5.5,26.6*,-0.6,0.6,-3.0
CC(C)c1ccc(NC(=O)c2csnn2)cc1,12.5,46.2,11.5,42.2,19.7*,0.0,32.6*,23.1*
CCOc1ccc(N)c(SSc2cc(OCC)ccc2N)c1,0.3,5.9,-31.3,2.5,30.0*,-1.1,40.8*,9.6*
O=C(O)c1ccc(N/N=C/C2=C(N3CCOCC3)C(=C\c3ccccc3)/CC2)cc1,-6.8,-18.1,-65.0,1.5,17.6*,-33.8,2.9,2.4
CCOC(=O)C1(CC)NC(c2ccc(OC)c(OC)c2)C2C(=O)N(c3cccc(C(C)=O)c3)C(=O)C21 (centres undefined),4.7,0.1,0.5,1.0,-0.5,0.3,x,x
C[C@H](CO)N1C[C@H](C)[C@@H](CN(C)Cc2ccc(Oc3ccccc3)cc2)OCc2cnnn2CCCC1=O,x,x,11.1,x,x,-0.6,x,x
CS(=O)(=O)N1CCN(c2ccc(NC(=O)c3ccc([N+](=O)[O-])o3)cc2)CC1,x,x,39.0,x,-1.1,2.1,x,x
Oc1ccc(C[C@H]2CNC(=S)N2CC2CCCN2C[C@H](Cc2ccc(O)cc2)N2C[C@H](Cc3ccccc3)N(CC3CCCCC3)C2=S)cc1 (some centres undefined),x,x,8.4,x,x,-1.5,x,x
CCOC(=O)C(CCCP(=O)(c1ccccc1)c1ccccc1)(NC(C)=O)C(=O)OCC,-6.4,-17.2,22.7,-1.8,23.4*,1.5,-8.9,-11.9
COc1cc(OC)cc(C(=O)O/N=C(\N)c2cccc(C)c2)c1,-8.2,-3.5,7.1,11.8,-0.8,1.9,x,x
COc1ccc(/C=N/Nc2cc(OC)ncn2)cc1,x,x,9.6,x,17.6*,1.4,30.7*,25.7*
Cc1ccc2c(c1)C(=O)C(=O)N2CCOc1ccccc1,-4.1,-16.4,17.9,0.5,21.3*,-0.1,3.4,-25.6
COC(=O)c1ccc(NC(=O)C[n+]2ccccc2C)cc1,1.8,11.9,15.1,4.3,19.8*,-1.4,1.0,-4.1
N#CC1=C(N)Oc2n[nH]c(-c3cccs3)c2C1c1ccsc1 (centres undefined),18.4,23.7,-4.8,26.4,21.3*,-29.4,4.4,1.0
CCC(C(=O)NC1CCCC1)n1c(-c2cc3ccccc3[nH]2)nc2ccccc21 (centres undefined),x,x,-410.6,x,x,-6.3,x,x
O=c1nc(N/N=C/c2c[nH]c3ccccc23)cn[nH]1,5.7,38.9,31.1,28.4,27.3*,-1.7,30.4*,14.0*
CC(C)(C)c1ccc(C(=O)NNc2cc(N3CCOCC3)nc(N3CCOCC3)n2)cc1,2.7,45.4,9.9,30.6,-1.6,-5.4,x,x
O=C(Nc1ccc(N2CCOCC2)cc1N1CCOCC1)c1ccc(F)cc1,1.1,-10.9,-19.2,8.0,x,0.2,x,x
COc1ccc2c(c1)c(C(=O)CN1CCN(Cc3ccccc3)CC1)c(C)n2C,-3.1,4.1,20.1,-5.7,28.1*,2.6,-6.5,-12.2
